Measurements as given in ChEMBL document CHEMBL3588757, “Structure-based design, synthesis and biological testing of piperazine-linked bis-epipodophyllotoxin etoposide analogs” (Bioorg Med Chem, 2015).

Key:
IGROV-1 = assay: Cytotoxicity against human IGROV1 cells assessed as cell growth at 50 uM by SRB assay; type: functional; settings: read-out: Activity
SN12C = assay: Cytotoxicity against human SN12C cells assessed as cell growth at 0.005 uM by SRB assay; type: functional; settings: read-out: Activity
SR = assay: Cytotoxicity against human SR cells assessed as cell growth at 50 uM by SRB assay; type: functional; settings: read-out: Activity
SW-620 = assay: Cytotoxicity against human SW620 cells assessed as cell growth at 50 uM by SRB assay; type: functional; settings: read-out: Activity
A498 [1] = assay: Cytotoxicity against human A498 cells assessed as cell growth at 5 uM by SRB assay; type: functional; settings: read-out: Activity
TK-10 [2] = assay: Cytotoxicity against human TK10 cells assessed as cell growth at 5 uM by SRB assay; type: functional; settings: read-out: Activity
HOP-62 = assay: Cytotoxicity against human HOP62 cells assessed as cell growth at 0.005 uM by SRB assay; type: functional; settings: read-out: Activity
Outline: (§1)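 Measured in the NCI-60 human tumour cell line panel using five-dose testing. Growth was recorded at each dose for each cell line, and a GI50 was derived for each line.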

M14 = assay: Cytotoxicity against human M14 cells assessed as cell growth at 5 uM by SRB assay; type: functional; settings: read-out: Activity
TK-10 [3] = assay: Cytotoxicity against human TK10 cells assessed as cell growth at 0.005 uM by SRB assay; type: functional; settings: read-out: Activity
HL-60(TB) [4] = assay: Cytotoxicity against human HL-60(TB) cells assessed as cell growth at 0.005 uM by SRB assay; type: functional; settings: read-out: Activity; outline: as §1
MCF7 [5] = assay: Cytotoxicity against human MCF7 cells by SRB assay; type: functional
Outline: (§2)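 NCI-60 panel screen; 5-dose testing giving GI50 per cell line, plus a single 10 µM one-dose test. Method details not given beyond the NCI screen.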

KM12 [6] = assay: Cytotoxicity against human KM12 cells assessed as cell growth at 50 uM by SRB assay; type: functional; settings: read-out: Activity
MCF7 [7] = assay: Cytotoxicity against human MCF7 cells assessed as cell growth at 0.005 uM by SRB assay; type: functional; settings: read-out: Activity
KM12 [8] = assay: Cytotoxicity against human KM12 cells assessed as cell growth at 5 uM by SRB assay; type: functional; settings: read-out: Activity
MDA-MB-231 = assay: Cytotoxicity against human MDA-MB-231/ATCC cells assessed as cell growth at 50 uM by SRB assay; type: functional; settings: read-out: Activity
A498 [9] = assay: Cytotoxicity against human A498 cells assessed as cell growth at 0.05 uM by SRB assay; type: functional; settings: read-out: Activity
A498 [10] = assay: Cytotoxicity against human A498 cells assessed as cell growth at 50 uM by SRB assay; type: functional; settings: read-out: Activity
ACHN = assay: Cytotoxicity against human ACHN cells assessed as cell growth at 0.5 uM by SRB assay; type: functional; settings: read-out: Activity
NCI-H322M = assay: Cytotoxicity against human NCI-H322M cells assessed as cell growth at 0.05 uM by SRB assay; type: functional; settings: read-out: Activity
UACC-257 = assay: Cytotoxicity against human UACC257 cells assessed as cell growth at 5 uM by SRB assay; type: functional; settings: read-out: Activity
OVCAR-5 = assay: Cytotoxicity against human OVCAR5 cells by SRB assay; type: functional; outline: as §2
CCRF-CEM [11] = assay: Cytotoxicity against human CCRF-CEM cells assessed as cell growth at 0.5 uM by SRB assay; type: functional; settings: read-out: Activity
NCI-H23 = assay: Cytotoxicity against human NCI-H23 cells assessed as cell growth at 5 uM by SRB assay; type: functional; settings: read-out: Activity
HL-60(TB) [12] = assay: Cytotoxicity against human HL-60(TB) cells by SRB assay; type: functional; outline: as §1
U-251 = assay: Cytotoxicity against human U251 cells assessed as cell growth at 5 uM by SRB assay; type: functional; settings: read-out: Activity
[13] = Cytotoxicity against human Hs578T cells assessed as cell growth at 0.005 uM by SRB assay; type: functional; settings: Hs-578T, read-out: Activity; outline: as §1
A498 [14] = assay: Cytotoxicity against human A498 cells by SRB assay; type: functional
SNB-19 [15] = assay: Cytotoxicity against human SNB19 cells assessed as cell growth at 0.5 uM by SRB assay; type: functional; settings: read-out: Activity
SNB-19 [16] = assay: Cytotoxicity against human SNB19 cells assessed as cell growth at 50 uM by SRB assay; type: functional; settings: read-out: Activity
A549 = assay: Cytotoxicity against human A549/ATCC cells assessed as cell growth at 0.5 uM by SRB assay; type: functional; settings: read-out: Activity
OVCAR-4 = assay: Cytotoxicity against human OVCAR4 cells assessed as cell growth at 0.005 uM by SRB assay; type: functional; settings: read-out: Activity
MCF7 [17] = assay: Cytotoxicity against human MCF7 cells assessed as cell growth at 0.5 uM by SRB assay; type: functional; settings: read-out: Activity
BT-549 = assay: Cytotoxicity against human BT549 cells assessed as cell growth at 0.05 uM by SRB assay; type: functional; settings: read-out: Activity
MDA-MB-435 [18] = assay: Cytotoxicity against human MDA-MB-435 cells assessed as cell growth at 5 uM by SRB assay; type: functional; settings: read-out: Activity
MDA-MB-435 [19] = assay: Cytotoxicity against human MDA-MB-435 cells assessed as cell growth at 0.5 uM by SRB assay; type: functional; settings: read-out: Activity
KM12 [20] = assay: Cytotoxicity against human KM12 cells by SRB assay; type: functional; outline: as §2
CCRF-CEM [21] = assay: Cytotoxicity against human CCRF-CEM cells assessed as cell growth at 0.05 uM by SRB assay; type: functional; settings: read-out: Activity
K562 = assay: Cytotoxicity against human K562 cells assessed as cell growth inhibition after 72 hrs by MTS assay; type: functional, cell-based; settings: K562, 72 h
MDA-MB-468 [22] = assay: Cytotoxicity against human MDA-MB-468 cells assessed as cell growth at 0.5 uM by SRB assay; type: functional; settings: read-out: Activity
MDA-MB-468 [23] = assay: Cytotoxicity against human MDA-MB-468 cells assessed as cell growth at 50 uM by SRB assay; type: functional; settings: read-out: Activity
NCI-H460 = assay: Cytotoxicity against human NCI-H460 cells assessed as cell growth at 50 uM by SRB assay; type: functional; settings: read-out: Activity
SK-OV-3 = assay: Cytotoxicity against human SKOV3 cells assessed as cell growth at 5 uM by SRB assay; type: functional; settings: read-out: Activity
SK-MEL-5 = assay: Cytotoxicity against human SK-MEL-5 cells by SRB assay; type: functional; outline: as §2
[24] = read-out: LC50 (the source's name)
[25] = read-out: pLC50 (the source's name) (converted)

COc1cc([C@@H]2c3cc4c(cc3[C@@H](NC(=O)CN3CCN(CCCCCCCCCCN5CCN(CC(=O)N[C@@H]6c7cc8c(cc7[C@@H](c7cc(OC)c(O)c(OC)c7)[C@H]7C(=O)OC[C@@H]76)OCO8)CC5)CC3)[C@H]3COC(=O)[C@H]23)OCO4)cc(OC)c1O
growth at 50 µM (IGROV-1): -41%
growth at 0.005 µM (SN12C): 94%
growth at 50 µM (SR): -12%
growth at 50 µM (SW-620): -89%
growth at 5 µM (A498 [1]): -9%
growth at 5 µM (TK-10 [2]): -4%
growth at 0.005 µM (HOP-62): 88%
growth at 5 µM (M14): -36%
growth at 0.005 µM (TK-10 [3]): 93%
growth at 0.005 µM (HL-60(TB) [4]): 96%
GI50 (MCF7 [5]; read-out: GI50): 0.114 µM
CC50 (MCF7 [5]; [24]): 37.4 µM
TGI (MCF7 [5]; read-out: TGI): 8.5 µM
GI50 (MCF7 [5]; read-out: pGI50 (converted)): 0.115 µM
CC50 (MCF7 [5]; [25]): 37.2 µM
TGI (MCF7 [5]; read-out: pTGI (converted)): 8.51 µM
growth at 50 µM (KM12 [6]): -31%
growth at 0.005 µM (MCF7 [7]): 90%
growth at 5 µM (KM12 [8]): -22%
growth at 50 µM (MDA-MB-231): -54%
growth at 0.05 µM (A498 [9]): 72%
growth at 50 µM (A498 [10]): -97%
growth at 0.5 µM (ACHN): 41%
growth at 0.05 µM (NCI-H322M): 92%
growth at 5 µM (UACC-257): -97%
GI50 (OVCAR-5; read-out: GI50): 0.83 µM
CC50 (OVCAR-5; [24]): 19.5 µM
TGI (OVCAR-5; read-out: TGI): 5.65 µM
GI50 (OVCAR-5; read-out: pGI50 (converted)): 0.832 µM
CC50 (OVCAR-5; [25]): 19.5 µM
TGI (OVCAR-5; read-out: pTGI (converted)): 5.62 µM
growth at 0.5 µM (CCRF-CEM [11]): 4%
growth at 5 µM (NCI-H23): -35%
GI50 (HL-60(TB) [12]; read-out: GI50): 0.113 µM
CC50 (HL-60(TB) [12]; [24]): > 50 µM
TGI (HL-60(TB) [12]; read-out: TGI): 0.901 µM
GI50 (HL-60(TB) [12]; read-out: pGI50 (converted)): 0.112 µM
CC50 (HL-60(TB) [12]; [25]): > 50.1 µM
TGI (HL-60(TB) [12]; read-out: pTGI (converted)): 0.891 µM
growth at 5 µM (U-251): 9%
growth at 0.005 µM [13]: 94%
CC50 (A498 [14]; [24]): 14.6 µM
GI50 (A498 [14]; read-out: pGI50 (converted)): 0.513 µM
CC50 (A498 [14]; [25]): 14.8 µM
TGI (A498 [14]; read-out: pTGI (converted)): 3.55 µM
growth at 0.5 µM (SNB-19 [15]): 42%
growth at 50 µM (SNB-19 [16]): -92%
growth at 0.5 µM (A549): 9%
growth at 0.005 µM (OVCAR-4): 98%
growth at 0.5 µM (MCF7 [17]): 30%
growth at 0.05 µM (BT-549): 87%
growth at 5 µM (MDA-MB-435 [18]): -60%
growth at 0.5 µM (MDA-MB-435 [19]): 39%
GI50 (KM12 [20]; read-out: GI50): 0.892 µM
CC50 (KM12 [20]; [24]): > 50 µM
TGI (KM12 [20]; read-out: TGI): 2.95 µM
GI50 (KM12 [20]; read-out: pGI50 (converted)): 0.891 µM
CC50 (KM12 [20]; [25]): > 50.1 µM
TGI (KM12 [20]; read-out: pTGI (converted)): 2.95 µM
growth at 0.05 µM (CCRF-CEM [21]): 62%
IC50 (K562): 0.044 µM
growth at 0.5 µM (MDA-MB-468 [22]): 73%
growth at 50 µM (MDA-MB-468 [23]): -69%
growth at 50 µM (NCI-H460): -81%
growth at 5 µM (SK-OV-3): 4%
GI50 (SK-MEL-5; read-out: GI50): 5.24 µM
CC50 (SK-MEL-5; [24]): 35.4 µM
TGI (SK-MEL-5; read-out: TGI): 13.6 µM
GI50 (SK-MEL-5; read-out: pGI50 (converted)): 5.25 µM
CC50 (SK-MEL-5; [25]): 35.5 µM
TGI (SK-MEL-5; read-out: pTGI (converted)): 13.5 µM
